{"data": "Measurements pooled from the literature", "TYK2 JH1": "Non-receptor tyrosine-protein kinase TYK2, JH1 (TYK2, Homo sapiens, UniProt P29597)", "TYK2 JH2": "Non-receptor tyrosine-protein kinase TYK2, JH2 (TYK2, Homo sapiens, UniProt P29597)", "TYK2": "Non-receptor tyrosine-protein kinase TYK2 (TYK2, Homo sapiens, UniProt P29597)", "note": "Compare with care: the assays were run in different laboratories."}
{"Structure (SMILES)": "CN(C)c1nccc(-c2cnn3ncccc23)n1", "target": "TYK2 JH1", "test": "cell-free assay, competition with immobilised ligand", "setting": "1 µM", "remaining binding": "51%"}
{"Structure (SMILES)": "O=C(Nc1c[nH]nc1C(=O)NC1CCNCC1)c1cc(F)cc(F)c1", "target": "TYK2 JH2", "test": "binding, competition with immobilised ligand", "setting": "1 µM", "remaining binding": "100%"}
{"Structure (SMILES)": "C[C@@H]1CN(c2ccc3ncc(-c4ccc5[nH]nc(C6CC6)c5c4)n3n2)C[C@H](C)O1", "target": "TYK2", "test": "binding, competition with immobilised ligand", "setting": "50 nM", "remaining binding": "88%"}
{"Structure (SMILES)": "N#Cc1ccccc1CSc1nnc2c(n1)[nH]c1ccccc12", "target": "TYK2 JH1", "test": "binding, competition with immobilised ligand", "setting": "10 µM", "remaining binding": "96%"}
{"Structure (SMILES)": "O=C(c1ccc(Nc2ncc(Cl)c(-c3ccc(Cl)s3)n2)cc1)N1CCC(N2CCCC2)CC1", "target": "TYK2 JH1", "test": "binding, competition with immobilised ligand", "setting": "1 µM", "remaining binding": "25%"}
{"Structure (SMILES)": "CN(CCCC(F)(F)F)c1nccc(-c2cnn3ncccc23)n1", "target": "TYK2 JH1", "test": "cell-free assay, competition with immobilised ligand", "setting": "1 µM", "remaining binding": "100%"}
{"Structure (SMILES)": "Nc1ncc2c(n1)-c1c([nH]c3ccc(C#CC4CC4)cc13)CCCC2", "target": "TYK2 JH2", "test": "binding, competition with immobilised ligand", "setting": "1 µM", "remaining binding": "73%"}
{"Structure (SMILES)": "COc1cnc(Nc2cccc(S(N)(=O)=O)c2)nc1N1CCN(c2ccccc2)C(=O)C1", "target": "TYK2 JH1", "test": "binding, competition with immobilised ligand", "setting": "1 µM", "remaining binding": "39%"}
{"Structure (SMILES)": "COc1ccc2cc(OCC3(C(=O)O)CN(C(=O)c4ccc(F)cc4)C3)ccc2c1", "target": "TYK2 JH2", "test": "cell-free assay, competition with immobilised ligand", "setting": "1 µM", "remaining binding": "100%"}
{"Structure (SMILES)": "N[C@H]1CCN(c2nccc(-c3cnn4ncccc34)n2)C1", "target": "TYK2", "test": "binding", "setting": "1 µM", "remaining binding": "78%"}
{"Structure (SMILES)": "CC(=O)N1CCC(c2ccc(C(=O)NC3=NCCN3)cc2C(F)(F)F)CC1", "target": "TYK2 JH2", "test": "cell-free assay, competition with immobilised ligand", "setting": "1 µM", "remaining binding": "100%"}
{"Structure (SMILES)": "CCN1CCN(Cc2ccc(C(=O)Nc3ccc(C)c(Oc4ccc5c(c4)CC(=O)N5)c3)cc2C(F)(F)F)CC1", "target": "TYK2 JH2", "test": "binding, competition with immobilised ligand", "setting": "1 µM", "remaining binding": "100%"}
{"Structure (SMILES)": "CN(C)c1ncnc(-c2ccc3nc(Nc4cc(CN5CCN(C(=O)CC(F)(F)F)CC5)ccn4)[nH]c3c2)c1Cl", "target": "TYK2 JH2", "test": "cell-free assay, competition with immobilised ligand", "setting": "1 µM", "remaining binding": "77%"}
{"Structure (SMILES)": "O=C(NCCCN1CCOCC1)c1ccc(Nc2nccc(-c3cc4ccccc4s3)n2)cc1", "target": "TYK2 JH2", "test": "binding, competition with immobilised ligand", "setting": "1 µM", "remaining binding": "0%"}
{"Structure (SMILES)": "COc1ccc2c(c1)O[C@H](c1ccc(OC)c(OC)c1)C[C@@H]2NC(=O)C1(c2ccc3c(c2)OC(F)(F)O3)CC1", "target": "TYK2 JH2", "test": "cell-free assay, competition with immobilised ligand", "setting": "1 µM", "remaining binding": "100%"}
{"Structure (SMILES)": "O=C(NCCCN1CCOCC1)c1ccc(Nc2ncc(Cl)c(-c3ccc(Cl)s3)n2)cc1", "target": "TYK2 JH1", "test": "binding, competition with immobilised ligand", "setting": "1 µM", "remaining binding": "26%"}
{"Structure (SMILES)": "C[C@H](c1ccc(F)cc1)N(Cc1cccc(C(=O)O)c1)C(=O)c1cnc2ccccc2c1", "target": "TYK2 JH2", "test": "cell-free assay, competition with immobilised ligand", "setting": "1 µM", "remaining binding": "92%"}
{"Structure (SMILES)": "O=C(NCC1CCOCC1)c1n[nH]cc1NC(=O)c1c(F)cccc1F", "target": "TYK2 JH1", "test": "binding, competition with immobilised ligand", "setting": "1 µM", "remaining binding": "91%"}
{"Structure (SMILES)": "Cc1cnn2ncc(-c3ccnc(N(C)C)n3)c2c1", "target": "TYK2 JH1", "test": "cell-free assay, competition with immobilised ligand", "setting": "1 µM", "remaining binding": "64%"}
{"Structure (SMILES)": "Cc1cnc(Nc2ccc(C(=O)N3CCC(N4CCCC4)CC3)cc2)nc1-c1cc2ccccc2s1", "target": "TYK2 JH2", "test": "binding, competition with immobilised ligand", "setting": "1 µM", "remaining binding": "0%"}
{"Structure (SMILES)": "CNC(=O)[C@@H]1CC[C@@H](n2c(-c3ccc4cnccc4c3)nc3ccc(C(=O)NCc4cccc(C(N)=O)c4)cc32)C1", "target": "TYK2 JH1", "test": "binding, competition with immobilised ligand", "setting": "1 µM", "remaining binding": "99%"}
{"Structure (SMILES)": "CN1CCN(c2ccc(Nc3nccc(-c4ccccc4)n3)cc2C(F)(F)F)CC1", "target": "TYK2", "test": "binding", "setting": "10 µM", "remaining binding": "0%"}
{"Structure (SMILES)": "O=C(c1ccc(Nc2ncc(Cl)c(-c3cc4ccccc4s3)n2)cc1)N1CCC(N2CCCC2)CC1", "target": "TYK2 JH2", "test": "binding, competition with immobilised ligand", "setting": "1 µM", "remaining binding": "0.1%"}
{"Structure (SMILES)": "c1cncc(-c2cccc(Nc3nccc(NC4CCCCC4)n3)c2)c1", "target": "TYK2 JH1", "test": "binding, competition with immobilised ligand", "setting": "10 µM", "remaining binding": "0.2%"}
{"Structure (SMILES)": "COc1ncc2cc3ccccc3nc2c1C#N", "target": "TYK2 JH1", "test": "cell-free assay, competition with immobilised ligand", "setting": "5 µM", "remaining binding": "69%"}
{"Structure (SMILES)": "CC1CCCN1c1nccc(-c2cnn3ncccc23)n1 (stereo not shown)", "target": "TYK2 JH1", "test": "cell-free assay, competition with immobilised ligand", "setting": "1 µM", "remaining binding": "100%"}
{"Structure (SMILES)": "O=C(N[C@H]1CCCCC/C=C\\C2C[C@@]2(C(=O)O)NC(=O)[C@@H]2C[C@@H](Oc3ccncc3)CN2C1=O)OC1CCCC1 (stereo partly shown)", "target": "TYK2 JH1", "test": "binding, competition with immobilised ligand", "setting": "1 µM", "remaining binding": "98%"}
{"Structure (SMILES)": "O=C(c1ccc(Nc2nccc(-c3cc4ccccc4s3)n2)cc1)N1CCC(N2CCCC2)CC1", "target": "TYK2 JH2", "test": "binding, competition with immobilised ligand", "setting": "1 µM", "remaining binding": "0.1%"}
{"Structure (SMILES)": "F[C@@H]1CCN(c2nccc(-c3cnn4ncccc34)n2)C1", "target": "TYK2", "test": "binding", "setting": "1 µM", "remaining binding": "100%"}
{"Structure (SMILES)": "Cc1noc([C@H]2C[C@@H](c3ccc(C(F)(F)F)cc3)CN(C(=O)N3CCS(=O)(=O)C3)C2)n1", "target": "TYK2 JH1", "test": "cell-free assay, competition with immobilised ligand", "setting": "1 µM", "remaining binding": "100%"}
{"Structure (SMILES)": "COc1ccnn2ncc(-c3ccnc(N(C)C)n3)c12", "target": "TYK2 JH1", "test": "cell-free assay, competition with immobilised ligand", "setting": "1 µM", "remaining binding": "81%"}
{"Structure (SMILES)": "COc1cnc(Nc2cccc(S(N)(=O)=O)c2)nc1N1CCN(c2ccccc2)CC1", "target": "TYK2 JH2", "test": "binding, competition with immobilised ligand", "setting": "1 µM", "remaining binding": "85%"}
{"Structure (SMILES)": "CN(C)c1ncc(F)c(-c2cnn3ncccc23)n1", "target": "TYK2 JH1", "test": "cell-free assay, competition with immobilised ligand", "setting": "1 µM", "remaining binding": "87%"}
{"Structure (SMILES)": "CCCOc1ccc([C@H]2[C@H](C(=O)O)[C@@H](c3ccc4c(c3)OCO4)CN2CC(=O)Nc2c(CC)cccc2CC)cc1", "target": "TYK2 JH2", "test": "cell-free assay, competition with immobilised ligand", "setting": "1 µM", "remaining binding": "80%"}
